Test results reported in ChEMBL document CHEMBL1140605, “Ester-based precursors to increase the bioavailability of quercetin” (J Med Chem, 2007).

Experiments:
[1] = Solubility in Hanks balanced salt solution at 1 mg after 24 hrs; assay type: physicochemical
[2] = Permeability from apical to basolateral side of dog MDCK2 cell monolayer assessed as intact drug level in basolateral compartment after 6 hrs; assay type: ADME, cell-based, Canis lupus familiaris; conditions: mdck-ii
Outline: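 MDCK-2 monolayers were grown in DMEM with 10% FBS, seeded at 5 × 10⁵ cells/cm² on 24-mm Transwell inserts, and used at TER 100-300 Ω·cm² (10-20 days). Apical dosing was formally 30-50 µM compound in HBSS with 0.1% DMSO. After 6 h, basolateral solution was analysed by HPLC-UV at 300/370 nm and quantified against standard curves (quantification limit 0.2 µM).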

Caco-2 = experiment: Permeability from apical to basolateral side of human Caco-2 cell monolayer assessed as intact drug level in basolateral compartment after 6 hrs; assay type: ADME, cell-based; conditions: caco-2, 6 h
Outline: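 Caco-2 cells were cultured in DMEM with 10% FBS, seeded at 3 × 10⁵ cells/cm² on 24-mm Transwell inserts, and tested at TER 1.5-2 kΩ·cm² (10-20 days). Compound at formally 30-50 µM in HBSS with 0.1% DMSO was placed apically. Basolateral content at 6 h was measured by HPLC-UV (300/370 nm) against standard curves; quantification limit 0.2 µM.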

[3] = Permeability from apical to basolateral side of dog MDCK1 cell monolayer assessed as intact drug level in basolateral compartment after 6 hrs; assay type: ADME, cell-based, Canis lupus familiaris; conditions: mdck1, 6 h
Outline: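 MDCK-1 cells in DMEM with 10% FBS were seeded at 3 × 10⁵ cells/cm² on 24-mm Transwell inserts and used at TER ~10-15 kΩ·cm² (10-20 days). Compound was applied apically at formally 30-50 µM in HBSS with 0.1% DMSO. Basolateral fluid was taken at 6 h and quantified by HPLC-UV (300/370 nm) against standard curves; quantification limit 0.2 µM.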

[4] = Chemical stability assessed as half life of hydrolysis; assay type: physicochemical
Outline: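 UV-vis spectra (190-500 nm) followed in PBS (20 mM, pH 7.0, ionic strength 0.1 M with KCl)/CH₃CN 1:1 at 25 °C. The reaction was started by adding substrate freshly dissolved in acetonitrile, to a final (3-8) × 10^-5 M. Observed first- and second-step hydrolysis rate constants came from fitting the spectral data to a kinetic equation, and half-life was derived from them.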

## Nc1ccc(C(=O)Oc2cc(-c3oc4cc(O)cc(O)c4c(=O)c3O)ccc2O)cc1
[1]
  solubility at 24 h: 1.5 µM

## O=c1c(O)c(-c2ccc(O)c(O)c2)oc2cc(O)cc(O)c12 [QUERCETIN]
[2]
  Activity: 2.7%
Caco-2
  Activity: 1%
[3]
  Activity: 0.9%
[1]
  solubility at 24 h: 2.3 µM

## CC(=O)Oc1cc(OC(C)=O)c2c(=O)c(OC(C)=O)c(-c3ccc(OC(C)=O)c(OC(=O)CCCNC(=O)OC(C)(C)C)c3)oc2c1
[1]
  solubility at 24 h: 2.5 µM

## CC(C)(C)OC(=O)N[C@H]1CC[C@@H](C(=O)Oc2cc(-c3oc4cc(O)cc(O)c4c(=O)c3O)ccc2O)CC1
[4]
  t1/2: 3.31 h

## CC(=O)Oc1cc(OC(C)=O)c2c(=O)c(OC(C)=O)c(-c3ccc(OC(C)=O)c(OC(=O)[C@H]4CC[C@@H](NC(=O)OC(C)(C)C)CC4)c3)oc2c1
[1]
  solubility at 24 h: 0.8 µM

## CC(C)(C)OC(=O)NCCCCCC(=O)Oc1cc(-c2oc3cc(O)cc(O)c3c(=O)c2O)ccc1O
[4]
  t1/2: 3.67 h

## CC(=O)Oc1cc(OC(C)=O)c2c(=O)c(OC(C)=O)c(-c3ccc(OC(C)=O)c(OC(=O)c4ccc(N)cc4)c3)oc2c1
[1]
  solubility at 24 h: 1 µM

## CC(=O)Oc1cc(OC(C)=O)c2c(=O)c(OC(C)=O)c(-c3ccc(OC(C)=O)c(OC(=O)[C@@H](C)NC(=O)OC(C)(C)C)c3)oc2c1
[1]
  solubility at 24 h: 12 µM

## CC(C)(C)OC(=O)Nc1ccc(C(=O)Oc2cc(-c3oc4cc(O)cc(O)c4c(=O)c3O)ccc2O)cc1
[1]
  solubility at 24 h: 0.4 µM

## CC(C)(C)OC(=O)NCCCC(=O)Oc1cc(-c2oc3cc(O)cc(O)c3c(=O)c2O)ccc1O
[4]
  t1/2: 2.08 h

## CC(=O)Oc1cc(OC(C)=O)c2c(=O)c(OC(C)=O)c(-c3ccc(OC(C)=O)c(OC(C)=O)c3)oc2c1
[2]
  Activity: 0.5%
[1]
  solubility at 24 h: 1.1 µM

## CC(=O)Oc1cc(OC(C)=O)c2c(=O)c(OC(C)=O)c(-c3ccc(OC(C)=O)c(OC(=O)c4ccc(NC(=O)OC(C)(C)C)cc4)c3)oc2c1
[1]
  solubility at 24 h: 0.4 µM

## CC(=O)Oc1cc(OC(C)=O)c2c(=O)c(OC(C)=O)c(-c3ccc(OC(C)=O)c(OC(=O)CCCCCNC(=O)OC(C)(C)C)c3)oc2c1
[1]
  solubility at 24 h: 3.9 µM
